Data set [1] deals with P. aeruginosa CSE (PaCSE) (Pseudomonas aeruginosa, UniProt Q9I6A0). Briefly: H2S production enzymatic assay, PaCSE. It is filed as biochemical. The note with it: for inhibition of bCSEs (PaCSE): at considerably higher concentrations than for hCSE.
A further data set deals with S. aureus CSE (SaCSE) (Staphylococcus aureus, UniProt X5E0F1). The data set can be described thus: H2S production enzymatic assay, SaCSE. Format: biochemical. The note with it: for inhibition of bCSEs (SaCSE): at considerably higher concentrations than for hCSE.
A further data set has as its system persisters. Briefly: Persister assay with H2S donor. It is filed as cell-based.
Another data set has as its target SaCSE (Staphylococcus aureus, UniProt X5E0F1). The data set can be described thus: Microscale Thermophoresis. It is filed as binding.
Data set [2] in a line: Chronic exposure in animal model. It is filed as in vivo. The note with it: stringent animal model.
Data set [3] relates to P. aeruginosa PA14 and PAO1. Briefly: Antibiotic potentiation. Format: cell-based.
The test system of data set [4] is P. aeruginosa PA14. The data set can be described thus: Pyocyanin redox state in stationary phase culture. Format: cell-based. The conditions noted are these: well-aerated PA14; NL1 180 µM for 18 h. An outline of the steps: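 Stationary-phase P. aeruginosa PA14 cultures (OD600 ~1.5) were well aerated and treated with test compound at 180 µM for 18 h. Pyocyanin redox state was judged visually by culture colour: blue/green for oxidized, light yellow for reduced. Comparators were untreated wt and a cbs/cse(−) mutant.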

For data set [5], the system named is different types of human cells. The data set can be described thus: Toxicity to human cells. The note with it: various assays. It is filed as cell-based.
The subject of data set [6] is P. aeruginosa PA14. Briefly: Persister viability under antibiotic challenge. The note with it: wt cells, ciprofloxacin 10 µg/ml challenge. Format: cell-based. The method, boiled down: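 Exponentially growing P. aeruginosa PA14 cultures were challenged with ciprofloxacin at 10 µg/ml. The viable cell fraction was followed over time as a killing curve, and the curve tail was taken as the persister population. Data are mean ± SE, n=3.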

In the next data set the test system is S. aureus USA300. The data set can be described thus: Persister viability under antibiotic challenge. It is filed as cell-based. The conditions noted are these: wt cells, ciprofloxacin 10 µg/ml challenge.
Data set [7] has as its system S. aureus RN4220 (MSSA) and USA300 (MRSA). Briefly: Antibiotic potentiation. It is filed as cell-based.
The subject of data set [8] is P. aeruginosa PA14. The data set can be described thus: P. aeruginosa intranasal lung infection model. The conditions noted are these: for lung bacterial burden, single agent: NL1 or Gm administered separately, lungs collected 5h after infection. It is filed as in vivo, Swiss Webster mice.
The next data set has as its system S. aureus Newman. The data set can be described thus: S. aureus sepsis. Format: in vivo, Swiss Webster mice. The conditions noted are these: NL1 or Gm alone.
Another data set has as its target T1, SaCSE H339A mutant (Staphylococcus aureus, UniProt X5E0F1, H339A).
T1 sequence (X5E0F1 1-380 H339A): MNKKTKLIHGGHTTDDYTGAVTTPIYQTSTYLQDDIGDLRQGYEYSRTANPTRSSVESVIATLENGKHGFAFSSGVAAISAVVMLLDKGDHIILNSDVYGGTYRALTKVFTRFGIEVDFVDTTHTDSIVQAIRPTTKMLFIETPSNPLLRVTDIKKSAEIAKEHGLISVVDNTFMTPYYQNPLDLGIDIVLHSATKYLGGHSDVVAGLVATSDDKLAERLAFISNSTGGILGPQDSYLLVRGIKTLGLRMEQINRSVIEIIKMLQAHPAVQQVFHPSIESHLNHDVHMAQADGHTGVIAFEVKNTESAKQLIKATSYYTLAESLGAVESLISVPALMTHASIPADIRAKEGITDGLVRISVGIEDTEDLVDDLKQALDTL
Briefly: H2S generating activity of SaCSE H339A mutant. It is filed as biochemical, S. aureus. The note with it: for IC50: read-out: IC50 for SaCSE H339A mutant, mean ± SE, n=2.

The mark [9] stands for this setting: to approximately the same extent as genetic inactivation of bCSE.

Where two headings read alike, the source gives them in different places.

On to `NOCC(=O)O` [AOAA, aminooxyacetic acid], for which the “inhibition of bCSEs (PaCSE)” value in data set [1] is “capable of inhibiting bCSEs”. The “inhibition of bCSEs (SaCSE)” value on S. aureus CSE (SaCSE) is on record as “capable of inhibiting bCSEs”.

Take `NCCO/C=C/[C@H](N)C(=O)O` [AVG, L-aminoethoxyvinylglycine]: the “inhibition of bCSEs (PaCSE)” value in [1] is “capable of inhibiting bCSEs”. Besides, at S. aureus CSE (SaCSE), the “inhibition of bCSEs (SaCSE)” value is reported as “capable of inhibiting bCSEs”.

As to `C=CCSSSCC=C` [DATS, diallyl trisulfide], the “effect of H2S donor on anti-persister effect of NL1” value in the data set with persisters is listed as “prevented the anti-persister effect of NL1”.

As for `NO` [HA, hydroxylamine], the “inhibition of bCSEs (PaCSE)” value in data set [1] was “capable of inhibiting bCSEs”. Further, the “inhibition of bCSEs (SaCSE)” value against S. aureus CSE (SaCSE) is reported as “capable of inhibiting bCSEs”.

Consider `O=C(O)CNC(=O)Cn1c(C(F)(F)F)cc2ccc(Br)cc21` [NL1F3], for which the “apparent KD for SaCSE (MST)” value at SaCSE is reported as “failed”. This compound gave an IC50 at S. aureus CSE (SaCSE) greater than 200000 nM.

On to `O=C(O)CNC(=O)Cn1ccc2ccc(Br)cc21` [NL1], for which the “adverse effects of chronic exposure” value in data set [2] was “No adverse effects”. Also, the “sensitization of bCSE-deficient P. aeruginosa PA14 to Gm” value in data set [3] (cse mutant) is “failed to sensitize”. Also, the “sensitization of wild type P. aeruginosa PA14 to Gm” value in data set [3] (setting [9]) was “enhanced the killing effect of Gm”. For the same compound, the “culture coloration (pyocyanin redox state)” value in the data set on P. aeruginosa PA14 [4] is “green-blue coloration characteristic of the oxidized pyocyanin”. The same compound showed a Kd on SaCSE of roughly 400 nM. Moreover, the “non-toxic concentration in human cells” value in [5] is listed as “at least 25 × of its minimal potentiator concentration”. Moreover, in the data set with P. aeruginosa PA14 [6], the “effect on persisters, P. aeruginosa PA14” value is “eliminated approximately the same amount of persisters as did genetic inactivation of cse/cbs”. The “aqueous solubility relative to NL3” value in “Aqueous solubility” is recorded as “higher aqueous solubility than NL3”. The “effect on persisters, S. aureus USA300” value with S. aureus USA300 is “eliminated approximately the same amount of persisters as did genetic inactivation of cse/cbs”. Further, in data set [7] (cse mutant), the “sensitization of bCSE-deficient S. aureus RN4220 to Gm” value is on record as “failed to sensitize”. In addition, the “sensitization of wild type S. aureus RN4220 to Gm” value in [7] (setting [9]) is on record as “enhanced the killing effect of Gm”. Moreover, the “lung bacterial burden, combination with Gm” value in the data set on P. aeruginosa PA14 [8] (NL1 60 mg/kg together with Gm 2 mg/kg subcutaneous, 30 min after infection, lungs 5h after infection) is reported as “markedly decreased”. For the same compound, the “lung bacterial burden, single agent” value with P. aeruginosa PA14 [8] is on record as “did not change significantly”. For the same compound, the “survival, single agent” value in the data set on S. aureus Newman is listed as “neither NL1 nor Gm alone increased survival”.

Consider `Cc1oc(Cn2ccc3ccc(Br)cc32)cc1C(=O)O` [NL2], for which the “aqueous solubility relative to NL3” value in “Aqueous solubility” is given as “higher aqueous solubility than NL3”. For the same compound, at SaCSE H339A mutant, the “reduction of inhibition in H339A mutant versus wt SaCSE” value is ~ 70 fold and the IC50 was 154000 ± 94800 nM.

For the compound `O=C(O)c1cc(Cn2ccc3ccc(-c4cc5cccc(Cl)c5s4)cc32)[nH]n1` [NL3], the IC50 came out at 1700 ± 100 nM on SaCSE H339A mutant; 1200 nM in data set [1] (read-out: IC50 for PaCSE, L-cysteine at 100 μM); 700 nM at S. aureus CSE (SaCSE) (read-out: IC50 for SaCSE, L-cysteine at 100 μM).

With `[Na+].[SH-]` [NaHS, reference compound], in [3], the “effect of exogenous sulfide on Gm potentiation by NL1, P. aeruginosa PA14” value is recorded as “largely suppressed Gm potentiation”. Further, in data set [7], the “effect of exogenous sulfide on Gm potentiation by NL1, S. aureus RN4220” value is given as “largely suppressed Gm potentiation”.

On to gentamycin [Gm, reference compound], for which the “lung bacterial burden, single agent” value in the data set with P. aeruginosa PA14 [8] is reported as “did not change significantly”. Also, the “survival, single agent” value in the data set on S. aureus Newman was “neither NL1 nor Gm alone increased survival”.

The values are drawn from paper PMC10723041 (Science (New York, N.Y.), 2021).
